Assay results: ChEMBL document CHEMBL2311495, “Pyrazolo[1,5-c]quinazoline derivatives and their simplified analogues as adenosine receptor antagonists: synthesis, structure-affinity relationships and molecular modeling studies” (Bioorg Med Chem, 2013)

How the values were obtained:
[1] = biological target: T1, Adenosine receptor A1 (Homo sapiens) (UniProt P30542); assay: Displacement of [3H]DPCPX from human adenosine A1 receptor expressed in CHO cells at 1 uM by scintillation counting; format: cell-based
T1 sequence (whole entry): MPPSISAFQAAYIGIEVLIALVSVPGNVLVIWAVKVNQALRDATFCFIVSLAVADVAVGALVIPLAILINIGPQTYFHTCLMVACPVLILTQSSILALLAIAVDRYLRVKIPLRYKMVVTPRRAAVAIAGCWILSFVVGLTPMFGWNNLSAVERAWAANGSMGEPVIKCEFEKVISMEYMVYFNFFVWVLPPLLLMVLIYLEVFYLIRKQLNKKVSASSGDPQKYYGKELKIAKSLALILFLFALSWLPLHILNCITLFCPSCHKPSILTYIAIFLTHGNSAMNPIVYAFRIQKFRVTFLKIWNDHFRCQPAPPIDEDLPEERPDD
Outline: (§1)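 hA1 CHO membranes (50 µg protein) incubated with 1 nM [³H]DPCPX in 50 mM Tris-HCl pH 7.4 for 120 min at 25 °C. Six to eight antagonist concentrations, or 1 µM for % inhibition. Nonspecific binding taken with 1 µM DPCPX. Bound ligand filtered and counted. Ki from IC50 via Cheng–Prusoff, four separate assays in duplicate.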

Adenosine receptor A2a [2] = biological target: T2, Adenosine receptor A2a (Homo sapiens, UniProt P29274); assay: Displacement of [3H]ZM241385 from human adenosine A2a receptor expressed in CHO cells at 1 uM by scintillation counting; format: cell-based
Outline: (§2)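 Membranes of CHO cells expressing hA2A (50 µg protein) incubated with 1 nM [³H]ZM241385 in 50 mM Tris-HCl, 10 mM MgCl₂, pH 7.4, 60 min at 4 °C. Six to eight antagonist concentrations, or 1 µM for percent inhibition. Filtration and counting. Ki by Cheng–Prusoff from IC50, mean ± SEM of four duplicate experiments.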

[3] = biological target: T3, Adenosine receptor A2b (Homo sapiens) (UniProt P29275); assay: Antagonist activity at human adenosine A2b receptor transfected in CHO cells assessed as inhibition of NECA-induced cAMP accumulation at 1 uM by scintillation counting; format: functional, cell-based
T3 sequence (whole entry): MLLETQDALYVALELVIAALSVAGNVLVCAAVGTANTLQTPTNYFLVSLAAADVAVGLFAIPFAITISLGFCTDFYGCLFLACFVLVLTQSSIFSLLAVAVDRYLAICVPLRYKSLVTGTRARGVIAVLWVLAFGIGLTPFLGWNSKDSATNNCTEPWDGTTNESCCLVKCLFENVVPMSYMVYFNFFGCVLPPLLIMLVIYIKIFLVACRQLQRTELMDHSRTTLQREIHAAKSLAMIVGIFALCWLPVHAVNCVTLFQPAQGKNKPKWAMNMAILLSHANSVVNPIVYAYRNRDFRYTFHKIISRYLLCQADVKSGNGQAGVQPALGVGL
Outline: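 CHO cells stably expressing hA2B (1 × 10⁶/assay), pre-incubated 10 min at 37 °C, pH 7.4, with adenosine deaminase 2 IU/ml and Ro 20-1724 as PDE inhibitor. Stimulated by 200 nM NECA, compounds tested at 1 µM, result given as percent inhibition. Stopped with cold 6% TCA, ether-extracted, cAMP measured by [³H]cAMP competition with beef adrenal binding protein.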

Adenosine receptor A3 [4] = biological target: T4, Adenosine receptor A3 (Homo sapiens, UniProt P0DMS8); assay: Displacement of [125I]AB-MECA from human adenosine A3 receptor expressed in CHO cells by scintillation counting; format: cell-based
T4 sequence (P0DMS8 whole entry): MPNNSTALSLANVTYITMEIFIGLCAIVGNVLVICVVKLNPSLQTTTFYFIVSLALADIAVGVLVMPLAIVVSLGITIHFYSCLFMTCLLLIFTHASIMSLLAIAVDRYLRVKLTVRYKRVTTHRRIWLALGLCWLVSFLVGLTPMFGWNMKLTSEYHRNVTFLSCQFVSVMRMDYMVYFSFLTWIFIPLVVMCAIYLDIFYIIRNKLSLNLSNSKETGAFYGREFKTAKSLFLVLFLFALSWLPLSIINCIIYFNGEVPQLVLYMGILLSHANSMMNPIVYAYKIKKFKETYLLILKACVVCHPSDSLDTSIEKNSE
Outline: (§3)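 hA3 CHO membranes (50 µg protein) incubated with 0.5 nM [¹²⁵I]AB-MECA in 50 mM Tris-HCl, 10 mM MgCl₂, 1 mM EDTA, pH 7.4, for 120 min at 4 °C. Six to eight ligand concentrations, or single 1 µM for % inhibition. Nonspecific binding defined with 1 µM AB-MECA. Filtration on GF/B, counting. Ki by Cheng–Prusoff, mean ± SEM of four duplicate assays.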

[5] = biological target: T5, Adenosine receptor A3 (Homo sapiens) (UniProt P0DMS8); assay: Displacement of [125I]AB-MECA from human adenosine A3 receptor expressed in CHO cells at 1 uM by scintillation counting; format: cell-based; outline: as §3
T5 sequence (whole entry): T4 sequence (P0DMS8 whole entry)

Adenosine receptor A3 [6] = biological target: T4, Adenosine receptor A3; assay: Activity at human adenosine A3 receptor transfected in CHO cells assessed as Cl-IB-MECA-inhibited cAMP accumulation by scintillation counting; format: functional, cell-based
Outline: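 hA3-transfected CHO cells (1 × 10⁶/assay), trypsinised, pre-incubated 10 min at 37 °C in buffered salt/glucose medium pH 7.4 with adenosine deaminase 2 IU/ml and Ro 20-1724. cAMP response inhibited by 100 nM Cl-IB-MECA. Stopped with cold 6% TCA, ether-extracted, cAMP read by [³H]cAMP competition binding to beef adrenal binding protein. IC50 as mean ± SEM of four experiments.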

Adenosine receptor A1 = biological target: T6, Adenosine receptor A1 (Homo sapiens, UniProt P30542); assay: Displacement of [3H]DPCPX from human adenosine A1 receptor expressed in CHO cells by scintillation counting; format: cell-based; outline: as §1
T6 sequence (P30542 whole entry): T1 sequence (whole entry)

Adenosine receptor A2b = biological target: T7, Adenosine receptor A2b (Homo sapiens, UniProt P29275); assay: Antagonist activity at human adenosine A2b receptor transfected in CHO cells assessed as inhibition of NECA-induced cAMP accumulation by scintillation counting; format: functional, cell-based
T7 sequence (P29275 whole entry): T3 sequence (whole entry)

Adenosine receptor A2a [7] = biological target: T2, Adenosine receptor A2a; assay: Displacement of [3H]ZM241385 from human adenosine A2a receptor expressed in CHO cells by scintillation counting; format: cell-based; outline: as §2

T2 sequence (P29274 whole entry): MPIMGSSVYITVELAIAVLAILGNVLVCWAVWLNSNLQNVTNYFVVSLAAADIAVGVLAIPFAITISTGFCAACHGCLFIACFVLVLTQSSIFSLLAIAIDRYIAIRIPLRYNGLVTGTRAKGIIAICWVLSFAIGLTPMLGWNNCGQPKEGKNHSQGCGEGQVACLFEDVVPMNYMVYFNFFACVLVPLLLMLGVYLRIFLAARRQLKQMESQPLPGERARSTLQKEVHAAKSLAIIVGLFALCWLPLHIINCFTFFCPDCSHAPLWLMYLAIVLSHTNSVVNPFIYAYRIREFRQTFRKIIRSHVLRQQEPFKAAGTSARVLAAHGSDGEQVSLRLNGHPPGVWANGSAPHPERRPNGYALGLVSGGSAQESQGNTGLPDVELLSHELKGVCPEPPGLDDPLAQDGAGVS

Structure (SMILES)	inhibition [1]	inhibition (Adenosine receptor A2a [2])	inhibition [3]	Ki (Adenosine receptor A3 [4])	inhibition [5]	IC50 (Adenosine receptor A3 [6])	Ki (Adenosine receptor A1)	IC50 (Adenosine receptor A2b)	Ki (Adenosine receptor A2a [7])
CC(C)OC(=O)c1cc2c3ccccc3nc(O)n2n1	1%	1%	4%	450 nM	–	–	–	–	–
O=C(OCc1ccccc1)c1cc2c3ccccc3[nH]c(=O)n2n1	3%	4%	2%	–	1%	–	–	–	–
CCOC(=O)c1cc2c3ccccc3[nH]c(=O)n2n1	–	–	–	315 nM	–	–	–	–	–
Oc1ccccc1-c1n[nH]c(-c2ccccc2)n1	47%	2%	8%	–	39%	–	–	–	–
Nc1ccccc1-c1cc(-c2ccccc2)n[nH]1	9%	1%	2%	680 nM	–	–	–	–	–
Nc1ccccc1-c1cc(-c2ccco2)n[nH]1	4%	6%	1%	–	1%	–	–	–	–
COc1ccc(-c2cc3c4ccccc4[nH]c(=O)n3n2)cc1	4%	1%	2%	100 nM	–	324 nM	–	–	–
Oc1nc2ccccc2c2cc(-c3ccccn3)nn12	4%	1%	2%	252 nM	–	–	–	–	–
CCOC(=O)c1nn2c(=O)[nH]c3ccccc3c2c1C(=O)OCC	12%	1%	5%	101 nM	–	–	–	–	–
COC(=O)c1cc2c3ccccc3[nH]c(=O)n2n1	–	–	–	440 nM	–	–	–	–	–
CCOC(=O)c1cc2c3ccccc3nc(O)n2n1	3%	5%	3%	–	–	–	–	–	–
COC(=O)c1cc2c3ccccc3nc(O)n2n1	1%	3%	6%	–	–	–	–	–	–
Oc1nc2ccccc2c2cc(-c3ccco3)nn12	5%	1%	3%	80 nM	–	138 nM	–	–	–
Nc1ccccc1-c1cc(-c2cccs2)n[nH]1	2%	1%	3%	–	–	–	–	–	–
Oc1nc2ccccc2c2cc(-c3cccs3)nn12	7%	20%	6%	40 nM	–	263 nM	–	–	–
Nc1nc2ccccc2c2cc(-c3cccs3)nn12	44%	20%	3%	–	18%	–	–	–	–
Oc1ccccc1-c1cc(-c2ccccc2)[nH]n1	13%	1%	4%	–	7%	–	–	–	–
COc1ccc(-c2cc3c4ccccc4nc(N)n3n2)cc1	7%	15%	3%	–	45%	–	–	–	–
Nc1nc2ccccc2c2cc(-c3ccco3)nn12	–	–	–	–	35%	–	35 nM	120 nM	80 nM
Cc1ccc(-c2cc3c4ccccc4nc(O)n3n2)cc1	1%	12%	2%	25 nM	–	88 nM	–	–	–

Further lines, results first:

inhibition [1]	inhibition (Adenosine receptor A2a [2])	inhibition [3]	Ki (Adenosine receptor A3 [4])	inhibition [5]	IC50 (Adenosine receptor A3 [6])	Ki (Adenosine receptor A1)	IC50 (Adenosine receptor A2b)	Ki (Adenosine receptor A2a [7])	Structure (SMILES)
1%	11%	1%	140 nM	–	–	–	–	–	Oc1nc2ccccc2c2cc(-c3ccccc3F)nn12
2%	9%	5%	–	–	–	–	–	–	COc1ccc(-c2cc(-c3ccccc3N)[nH]n2)cc1
–	–	–	600 nM	–	–	–	–	–	Nc1ccccc1-c1cc(-c2cccs2)[nH]n1
3%	1%	2%	–	23%	–	–	–	–	CCOC(=O)c1ccccc1-c1cc(-c2cccs2)n[nH]1
12%	1%	4%	–	28%	–	–	–	–	Oc1nc2ccccc2c2cc(-c3ccccc3)nn12
6%	1%	3%	23 nM	–	82 nM	–	–	–	Oc1nc2ccccc2c2cc(-c3ccc(Cl)cc3)nn12
1%	5%	3%	–	15%	–	–	–	–	Nc1nc2ccccc2c2cc(-c3ccccc3)nn12
1%	1%	4%	520 nM	–	–	–	–	–	O=C(Nc1nc2ccccc2c2cc(-c3ccccc3)nn12)c1ccccc1
–	–	–	480 nM	–	–	–	–	–	COc1ccc(-c2cc(-c3ccccc3N)n[nH]2)cc1
2%	5%	1%	–	25%	–	–	–	–	O=C(NCc1ccccc1)c1cc2c3ccccc3[nH]c(=O)n2n1
